# HTR1E agonist – 5-HT1E receptor agonists, primary screen, cell-based, HTS; 5-hydroxytryptamine receptor 1E (Homo sapiens), P28566; CHO 5-HT1E Ga15 NFAT-bla reporter, FRET; 0% DMSO wells, 100% control agonist wells; activation, % at 6 µM; 0.69% of 65,000 active; AID 574, 2007;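 active = activation above a set limit, the screen-wide mean activation plus 3 SD, cut at about 8.5% in these data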;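 note: 100% = positive control agonist at 1 µM giving full maximal response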
# 5HT1E antag – 5-HT1E receptor antagonists, primary screen, cell-based, HTS; 5-hydroxytryptamine receptor 1E (Homo sapiens), P28566; CHO 5-HT1E Ga15 NFAT-bla reporter, FRET, antagonist; inhibition, % at 6 µM; 0.99% of 65,000 active; AID 571, 2007;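 active = inhibition above a set limit, the mean inhibition across every tested compound plus 3 SD, cut at about 29% in these data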;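 note: signal is the 460 over 535 nm emission ratio of beta-lactamase substrate; 0% = agonist plus DMSO wells and 100% = wells without agonist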
# 5HT1a antag – human 5-HT1a receptor antagonists, primary screen, cell-based, CHO, Ga15 NFAT-bla reporter. CHO 5-HT1a Ga15 NFAT-bla reporter, antagonist mode. inhibition, % at 10 µM. 0.68% of 62,000 active. AID 612, 2007;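 active = inhibition above the mean of all tested compounds plus 3 SD, cut at about 43% in these data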;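 note: receptor stimulated by 5-CT agonist at 100 nM near EC80; beta-lactamase reporter measured by ratiometric fluorescence of a cleavable substrate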
# Target sequence (P08908 whole entry, looked up): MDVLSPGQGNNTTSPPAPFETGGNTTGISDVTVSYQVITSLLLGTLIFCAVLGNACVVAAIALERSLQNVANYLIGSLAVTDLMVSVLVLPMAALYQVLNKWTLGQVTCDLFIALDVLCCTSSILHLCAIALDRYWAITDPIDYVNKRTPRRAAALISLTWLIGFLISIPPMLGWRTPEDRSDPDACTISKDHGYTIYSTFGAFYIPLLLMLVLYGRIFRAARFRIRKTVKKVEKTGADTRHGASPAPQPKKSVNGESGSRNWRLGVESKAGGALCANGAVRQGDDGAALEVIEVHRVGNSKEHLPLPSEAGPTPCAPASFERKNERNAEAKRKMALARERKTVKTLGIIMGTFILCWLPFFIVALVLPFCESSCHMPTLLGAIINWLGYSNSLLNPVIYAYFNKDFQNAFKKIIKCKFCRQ
# S1P1 ag-PAM – S1P1 agonists and agonism potentiators, primary screen, cell-based, primary and confirmation screens, CRE-bla reporter. Sphingosine 1-phosphate receptor 1 (Homo sapiens), P21453. S1P1 CRE-bla cells, forskolin, beta-lactamase FRET, potentiator mode; S1P1 agonist co-added at EC20, 2 nM; 100% = saturating reference agonist, 0% = basal. activation, % at 9.5 µM. 0.57% of 56,000 active. AID 449, 2006;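 active = activation above a cutoff set at the mean activation of all tested compounds plus 3 SD, cut at about 54% in these data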;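 note: forskolin at 4 µM as EC80 and the EC20 agonist is SEW2871; 100% = SEW2871 at its EC100 plus forskolin at EC80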
# S1P3 agonist – human S1P3 receptor agonists, primary screen, cell-based, primary and confirmation, NFAT-BLA reporter; S1P3 NFAT-BLA reporter cells, agonism, FRET ratio; relative to 1 µM S1P, basal subtracted; activation, % at 4.5 µM; 0.1% of 60,000 active; AID 373, 2006;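 active = activation above the screen-wide mean plus 3 SD, cut at about 4.5% in these data, passing the limit was not always enough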
#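 Material: Human S1P3 NFAT-BLA reporter CHO cells | Incubation: Overnight plating, 4 h compound 37 °C, 2 h substrate RT | Signal: FRET β-lactamase substrate fluorescence, excitation 405 nm, 460/535 nm emission ratio, background-subtracted | Compound: 4.5 µM final, single dose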
# 5HT1a ag – human 5-HT1a receptor agonists, primary screen, cell-based, CHO, Ga15 NFAT-bla reporter; 5-hydroxytryptamine receptor 1A (Homo sapiens), P08908; CHO 5-HT1a Ga15 NFAT-bla reporter, FRET ratio; 0% basal, 100% maximal reference agonist; activation, % at 10 µM; 0.56% of 65,000 active; AID 567, 2006;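 active = activation above the screen-wide mean activation plus 3 SD, cut at about 19% in these data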;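 note: 0% = DMSO wells and 100% = 5-CT at EC100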
# Active calls of the source: *; nt = no result given. Sampled rows, rich in hits. Any-hit rate of the full collection: about 2.9%.
SMILES,HTR1E agonist,5HT1E antag,5HT1a antag,S1P1 ag-PAM,S1P3 agonist,5HT1a ag
CN1C(=O)N(c2ccccc2)C(Nc2nncs2)C1(C)C (stereo not drawn),1.1,-10.7,nt,-3.0,1.3,0.4
O=C(c1ccco1)N(CCCN1CCOCC1)c1nc(-c2ccc(F)cc2)cs1,0.8,8.2,14.4,8.6,-1.0,-0.2
O=C(CCn1ccc2ccccc21)Nc1ccc(N2CCOCC2)cc1,-0.9,3.0,-10.6,22.0,0.4,-1.6
COc1ccc(-c2nc(CS(=O)CC(=O)NCc3ccco3)c(C)o2)cc1OC (stereo not drawn),0.0,29.2*,6.2,-1.4,0.2,0.2
COc1ccc2c(c1)c(CCN1C(=O)c3ccccc3C1=O)cn2C(=O)c1ccco1,-0.3,7.1,7.5,-5.6,-0.9,-0.1
CCCC(=O)C1C(=O)CC(C)(C)C(c2cc(C)no2)C1=O (stereo not drawn),0.5,-2.3,-7.3,nt,-0.2,0.2
CCOc1cc(-c2cc(-c3ccc(N)cc3)nc(N)c2C#N)ccc1O,2.5,30.2*,4.2,0.5,1.3,5.8
CCOc1cc(C)c(S(=O)(=O)Nc2ccc(Cl)cn2)cc1C,27.0*,7.3,11.9,25.9,-0.4,-2.2
CCn1cc(C(=O)NCc2ccc(C)o2)c2cc(OC)c(OC)cc2c1=O,-0.6,29.0*,10.4,-37.9,-0.4,0.7
C=CCc1ccccc1OCCCCN1CCCC1,10.2*,7.3,19.5,-3.5,-1.9,2.5
CC1CC(C)(C)Nc2ccc(OC(=O)c3ccco3)cc21 (stereo not drawn),1.3,40.1*,50.7*,68.5,-1.0,-4.4
CS(=O)(=O)Nc1ccc(S(=O)(=O)Nc2nccs2)cc1,10.4*,6.4,2.9,15.2,-0.1,-2.6
CC(=O)CC1OC(=O)C(Br)=C1NCc1ccccc1 (stereo not drawn),0.5,12.6,68.6*,-40.2,-0.7,-1.1
CC1CN(CCC(=O)Nc2ccc3c(c2)OCO3)CC(C)O1 (stereo not drawn),0.7,-3.3,-10.8,nt,nt,1.1
Cc1ccc(C(=O)OCc2cn3ccccc3n2)cc1,-0.1,-5.0,4.0,7.2,-0.1,100.6*
CNC(=O)CCC(=O)Nc1ccc(C(=O)OC)cc1,0.5,-6.2,0.8,nt,-0.5,-0.4
O=C(O)CCCC(=O)Nc1ccccc1C(=O)N1CCCC1,1.6,-0.1,-15.4,-21.6,-1.0,-0.6
CCOC(=O)c1sc(Nc2nc3c(OC)cccc3s2)nc1C,13.4*,-5.7,-19.6,-163.8,0.2,27.9*
Cc1ccc(-c2nnn(CCC(=O)NC3CCCC3)n2)cc1,-0.3,1.1,13.2,-20.4,-0.5,-2.6
Fc1ccccc1COc1ccc(/C=N/n2cnnc2)cc1,-0.7,7.6,-15.9,87.9*,-1.0,-4.3
COc1cccc2sc(Nc3nc(-c4ccccn4)cs3)nc12,2.8,69.3*,66.2*,72.0*,-2.3,-2.0
COc1cc2nc(CN3CCN(c4ncc(C(F)(F)F)cc4Cl)CC3)[nH]c(=O)c2cc1OC,-0.5,-0.2,5.8,-25.9,-0.4,-1.8
O=C(CSc1ccc2nnc(-c3ccc(Cl)cc3)n2n1)N1CCN(c2ccccc2)CC1,0.3,2.3,-0.5,-16.8,-0.9,0.3
COc1ccc(Nc2nc(Nc3ccc(OC)cc3)nc(-n3[nH]c(=O)c(C)c3C)n2)cc1,14.8*,-34.1,nt,-102.7,17.4*,34.5*
COc1ccccc1N1CCN(C(=O)C2CC=CCC2C(=O)O)CC1 (stereo not drawn),49.1*,-2.2,27.4,-9.2,-0.9,7.4
